Assay outcomes from PubChem.
CAL PDZ FP-1 = inhibitors of human CAL PDZ peptide binding. AID 602252. inhibition, % at 24.9 µM. purified CAL PDZ, TMR-peptide fluorescence polarization, 1 h. hit rate 0.92% among 300,000. Q9HD26;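 active means mean inhibition of at least 30% with at least half of replicates also reaching 30%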;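 further: 0% = DMSO neutral control and 100% = excess unlabeled competitor peptide PRC23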
CAL PDZ FP-2 = blocks peptide binding to human CAL PDZ domain; hit rate 0.02% among 330,000; purified CAL PDZ, TMR-peptide fluorescence polarization, 1 h; AID 504414; inhibition, % at 20 µM;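 active means highest replicate inhibition of at least 40%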;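 further: plate controls were DMSO neutral control wells for no effect and unlabeled competitor peptide control wells for full effect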
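Control set: unlabelled peptide and DMSO controls / Material: purified CerCALP PDZ construct / Timing: 1 h incubation at room temperature before polarization reading / Doses: 20 µM, one dose / Detection: fluorescence polarization (mP)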
ALR H2O2 inh = inhibitors of human sulfhydryl oxidase ALR; hit rate 3.8% among 290,000; P55789; purified ALR, DTT oxidation, H2O2 HRP-luminol luminescence; inhibition, % (concentration not given with the values);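 active means mean replicate inhibition above about 79%, with every replicate also reaching it, limit read from the data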
Rtt109 Vps75 = inhibitors of Candida albicans Rtt109/Vps75 histone acetyltransferase; purified Rtt109/Vps75, ThioGlo CoA-SH fluorescence, 4 h; inhibition, % at 34.9 µM; AID 540336; Q5AAJ8; hit rate 0.16% among 330,000;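 active means inhibition of at least 50% in every replicate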
Target sequence (Q5AAJ8 whole entry, looked up): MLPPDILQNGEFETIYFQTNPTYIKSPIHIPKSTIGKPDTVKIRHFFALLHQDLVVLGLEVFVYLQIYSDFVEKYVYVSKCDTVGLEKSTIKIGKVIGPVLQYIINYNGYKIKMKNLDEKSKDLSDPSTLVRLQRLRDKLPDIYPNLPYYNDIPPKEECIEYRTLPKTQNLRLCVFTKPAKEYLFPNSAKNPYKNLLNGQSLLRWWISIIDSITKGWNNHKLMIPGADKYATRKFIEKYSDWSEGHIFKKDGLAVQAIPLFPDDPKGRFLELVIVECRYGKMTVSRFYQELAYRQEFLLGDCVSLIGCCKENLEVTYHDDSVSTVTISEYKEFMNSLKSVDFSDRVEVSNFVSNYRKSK
Dyrk1A ADPGlo = inhibitors of rat Dyrk1A kinase; Q63470; ADP-Glo luminescence, NFATc1 peptide; inhibition, % at 12.5 µM; hit rate 0.43% among 310,000; in the data active means inhibition above about 50%;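 further: plate controls were vehicle with enzyme for no effect and no enzyme for full effect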
* = called active by the depositor; ? = inconclusive; . = no result shown. Sampled rows, rich in hits. Any-hit rate of the full collection: about 4.3%.

SMILES	CAL PDZ FP-1	CAL PDZ FP-2	ALR H2O2 inh	Rtt109 Vps75	Dyrk1A ADPGlo
Cc1ccc(S(=O)(=O)Nc2ccc(N=Nc3ccc(O)cc3)cc2)cc1	-1	-3	90*	17	0
CC1CCC(NC(=O)CNC(=O)c2cccs2)CC1 (stereo not drawn)	-1	0	-1	-11	-3
CNC(=S)NNc1ccccc1[N+](=O)[O-]	-4	0	98*	5	.
COc1ccc2c(c1)CCc1cnoc1-2	-4	0	.	-4	-3
CC(=O)Nc1ccc(NC(=O)Cc2sc(C)nc2-c2ccc(C)cc2)cc1	-2	0	.	-2	-4
COc1ccc(OC)c(C2=NOC(C(=O)NCc3cccs3)C2)c1 (stereo not drawn)	1	-3	-3	13	-68
O=C(CN1CC[n+]2c(-c3cccs3)csc21)c1ccc(Br)cc1	0	-2	98*	-2	-2
CC(CCC(C)C(C)(C)C)[C@@H]1CC[C@H]2C3C[C@H](OS(O)(=S)=S)[C@H]4C[C@H](OS(O)(=S)=S)[C@@H](OS(O)(=S)=S)C[C@]4(C)[C@H]3CC[C@]12C (stereo partly drawn) (tested in a mixture with another compound)	-16	-2	98*	?	70*
CN(C)c1ccc(/C=N/NC(=O)C[n+]2ccccc2)cc1	.	0	99*	-2	2
CC(C)CCOc1ccc(NC(=O)C2OC3OC(C)(C)OC3C3OC(C)(C)OC23)cc1 (stereo not drawn)	-2	-1	-4	1	-2
COc1cc(OC)c(NC(C)C(=O)NCc2ccccc2)cc1Cl (stereo not drawn)	0	.	94*	-1	-4
Cc1onc(-c2ccccc2)c1C(=O)NC(=S)NNC(=O)c1ccccc1O	-1	1	30	-4	-4
Cc1cc(OC2CCCCC2)nc(-c2ccccc2O)n1	-2	0	99*	9	19
O=C(CN1CCN(c2ccccc2)CC1)Nc1ccccc1Cl	0	-2	98*	.	1
CCCN1CCN(CCCNC(=O)c2ccc3c(Cl)c4c(nc3c2)CCCC4)CC1	-7	-4	44	2	7
CN(c1ccc(OCC(=O)OCC(=O)Nc2ccc([N+](=O)[O-])cc2)cc1)S(=O)(=O)c1cccs1	95*	0	.	16	0
Cc1n[nH]c(=O)c2c(NC(=O)CSc3nn(-c4ccc(F)cc4)c(=S)s3)oc(C)c12	-5	-1	99*	-2	-1
COc1ccc(CCN2CC(C(=O)NCc3nc4ccccc4n3C)CCC2=O)cc1 (stereo not drawn)	.	0	-4	9	.
Cc1ccccc1S(=O)(=O)N1[C@@H](c2ccc(F)cc2)C(C(=O)O)=CC[C@H]1c1ccc(Cl)cc1	-4	-1	5	3	-3
O=S(=O)(NCCc1ccc(F)cc1)c1ccc(F)cc1Br	.	-3	.	3	-2
CN(C)c1ccc(NC(=O)Oc2ccccc2)cc1	-3	0	97*	-4	2
COc1ccc(OCC(O)Cn2c(N)nc3c2c(=O)[nH]c(=O)n3C)cc1 (stereo not drawn)	1	-1	.	-4	-3
Cc1ccc2nc(-c3cccc(N)c3)[nH]c2c1	-4	0	99*	-1	-1
O=[N+]([O-])c1ccc2c(c1)CNc1ccccc1O2	0	1	99*	17	-1
O=C(CSc1nc2ccccc2[nH]1)N1CCN(c2ccccc2)CC1	-2	-2	99*	.	1
SMILES	CAL PDZ FP-1	CAL PDZ FP-2	ALR H2O2 inh	Rtt109 Vps75	Dyrk1A ADPGlo
COc1ccc(C(=O)NCC(=O)OCC(=O)NCc2ccco2)cc1	43*	0	.	1	-2
CCCCCCCCCCCCCCCC[N+](C)(C)CC	1	1	-29	74*	5
CCOC(=O)c1sc(NC(=O)CSc2nccn2C)nc1C	0	-3	98*	-10	6
CC(C)Oc1ccc(OCCSc2nc3ccccc3n2CC(=O)O)cc1	-5	0	0	10	.
CC(C(=O)Nc1ccc(N(C)C)cc1)N1C(=O)c2ccccc2S1(=O)=O (stereo not drawn)	1	-2	99*	-3	-5
CCN(C(=O)CSc1nnc(-c2cccc(F)c2)n1N)c1c(N)n(Cc2ccccc2)c(=O)[nH]c1=O	.	-1	.	3	.
CCOC(=O)c1cc(-c2ccc(F)cc2)n(CCC(=O)NC2CCN(Cc3ccccc3)CC2)c1C	6	-1	0	26	4
O=C(O)c1ccccc1CSc1nc2ccccc2o1	-7	-1	36	3	3
CCOC(=O)c1nn(-c2ccc3c(c2)OCO3)cc1O	-4	-1	94*	-5	45
N#CCC(=O)Nc1ccc(C(=O)NCC2(N3CCOCC3)CCCCC2)cc1	2	-1	99*	2	8
Cc1onc(-c2ccccc2)c1C(=O)NC(=S)NNC(=O)c1ccc(O)cc1O	-5	-1	92*	1	3
Cc1ccc(S(=O)(=O)Nc2cccc3cccnc23)cc1	42*	-1	-4	4	-4
